IC50 and Activity data for six compounds are collected here from ChEMBL document CHEMBL1208680, “Synthesis and cytotoxicity screening of substituted isobenzofuranones designed from anacardic acids” (Eur J Med Chem, 2010).

≈ marks a conversion by molar mass, not a printed value. Calls of active or inactive are those of the source. The calls are words filed in the database; no cut-off is given here. Where only a bound is given, the exact number is not on record here.

Assay [1] has as its system HL-60. Nature of the assay: Cytotoxicity against human HL60 cells after 72 hrs by MTT assay. In kind it is functional, cell-based. The following applies: HL-60, 72 h. A digest of the protocol: (§1)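 Cell lines obtained from NCI, kept in RPMI 1640 with 10% FBS, 2 mM glutamine and penicillin/streptomycin at 37 °C, 5% CO2. Seeding: HL-60 0.3 × 10⁶, SF295 0.6 × 10⁵, MDA-MB435 0.1 × 10⁶ cells/mL. Compounds were added 24 h after seeding at 0.39–25.00 in 0.1% DMSO and left for 72 h. MTT at 0.5 mg/mL was added for 3 h, formazan dissolved in DMSO, absorbance read at 595 nm. IC50 by non-linear regression, triplicate, two independent experiments. Doxorubicin served as positive control.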
A general note: Formazan colour is commonly taken as a measure of viable cells.

Another assay has as its system SF-295. Nature of the assay: Cytotoxicity against human SF295 cells after 72 hrs by MTT assay. As to conditions: SF-295, 72 h. The class given is functional, cell-based. The procedure, abridged:
as §1

Another assay relates to MDA-MB-435. Nature of the assay: Cytotoxicity against human MDA-MB-435 cells after 72 hrs by MTT assay. In kind it is functional, cell-based. The following applies: MDA-MB-435, 72 h. The procedure, abridged: as §1
For a further assay, the system named is PBMC. Description: Cytotoxicity against human PBMC after 72 hrs by Alamar blue assay. The class given is cell-based. A digest of the protocol: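 PBMC were isolated from heparinized blood of healthy donors on Histopaque-1077 and cultured in RPMI 1640 with 20% FBS plus 2% phytohaemagglutinin. Compounds were added after 24 h at 0.39–25.00 in 0.1% DMSO for 72 h. Alamar Blue was added 24 h before the end. Absorbance at 570 and 595 nm was converted to % reduced. IC50 by non-linear regression, triplicate, two independent experiments.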

Assay [2] relates to HL-60. Nature of the assay: Induction of apoptosis in human HL60 cells assessed as reduction in viable cells after 24 hrs. The class given is functional, cell-based. A digest of the protocol: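 HL-60 cells were exposed for 24 h. Cells were stained with acridine orange and ethidium bromide (each 100 in PBS) and examined by fluorescence microscopy, 300 cells counted per point. Vehicle was 0.1% DMSO; doxorubicin was the positive control. Three independent experiments in triplicate, ANOVA with Newman-Keuls test.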

For assay [3], the system named is HL-60. Description: Induction of apoptosis in human HL60 cells assessed as reduction of cells in intact membrane at 6 ug/ml by AO/BE staining. The class given is functional, cell-based.
Assay [4] concerns HL-60. Nature of the assay: Induction of apoptosis in human HL60 cells assessed as reduction of cells in intact membrane at 3 ug/ml by AO/BE staining. In kind it is functional, cell-based.
Assay [5] has as its system HL-60. Nature of the assay: Induction of apoptosis in human HL60 cells assessed as increase in DNA damage after 24 hrs by Comet assay. The class given is functional, cell-based. A digest of the protocol:
(§2)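 Alkaline comet assay on HL-60 cells exposed for 3, 6, 12 or 24 h. Lysis at pH 10, 4 °C, at least 1 h. Unwinding for 20 min in 300 mM NaOH/1 mM EDTA (pH >13), then electrophoresis at 0.81 V/cm for 20 min, 4 °C. Tail classes 0–4 were scored visually on 300 cells and converted to a damage index of 0–400. Vehicle was 0.1% DMSO.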

Assay [6] has as its system HL-60. Description: Induction of apoptosis in human HL60 cells assessed as increase in DNA damage by Comet assay. In kind it is functional, cell-based. The following applies: TDE = time-dependent effect. The procedure, abridged:
as §2

The test system of assay [7] is HL-60. Nature of the assay: Induction of apoptosis in human HL60 cells assessed as increase in DNA double strand breaks after 24 hrs by Comet assay. The class given is functional, cell-based. A digest of the protocol: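 Neutral comet assay on HL-60 cells treated for 24 h at 6. Electrophoresis in 100 mM Tris/300 mM sodium acetate, pH 8.5, after 60 min equilibration, then 60 min at 0.5 V/cm. Damage index was scored visually. Vehicle was 0.1% DMSO.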

Assay [8] deals with HL-60. Nature of the assay: Cytotoxicity against human HL60 cells assessed as cell viability by BrdU incorporation assay. In kind it is functional, cell-based. A digest of the protocol: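 HL-60 cells at 0.3 × 10⁶ cells/mL were treated for 24 h, with BrdU added for the final 3 h. Cytospin slides were stained by peroxidase immunocytochemistry with diaminobenzidine and haematoxylin counterstain. Two hundred cells per sample were scored for % BrdU-positive. Vehicle was 0.1% DMSO and the positive control doxorubicin. Mean ± S.E.M. from three independent experiments in triplicate.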
Background: Dividing cells build labelled thymidine or BrdU into new DNA.

The subject of assay [9] is HL-60. Description: Induction of apoptosis in human HL60 cells assessed as increase in DNA strand breaks after 12 hrs by Comet assay. The class given is functional, cell-based. A digest of the protocol:
as §2

Broadly, the IC50 is the concentration needed to halve the response being measured.

Take `CCCCCCCCCCCCCCC(Br)c1cccc(OC)c1C(=O)OC` (stereo unspecified): the IC50 in the assay on HL-60 [1], in the assay on SF-295, in the assay on MDA-MB-435 and with PBMC was greater than 25 µg/mL in each case.
With `CCCCCCCCCCCCCC(=O)C1OC(=O)c2c(OC)cccc21` (racemic), the IC50 came to 3.24 µg/mL (≈ 8.65 µM) with HL-60 [1], 10.1 µg/mL (≈ 26.9 µM) in the assay with SF-295, 8.7 µg/mL (≈ 23.2 µM) with MDA-MB-435 and 14.5 µg/mL (≈ 38.7 µM) with PBMC. The Activity result in the assay on HL-60 [2] was “Dose-dependent effect”; in the assay on HL-60 [5], “Dose-dependent effect”; with HL-60 [6], “tde”. Also, the outcome in the assay on HL-60 [3], with HL-60 [4] and in the assay with HL-60 [7] was Active. Besides, the result with HL-60 [8] was inactive.
For the compound `COc1cccc2c1C(=O)c1c(O)c3c(c(O)c1C2=O)C[C@@](O)(C(=O)CO)C[C@@H]3O[C@H]1C[C@H](N)[C@H](O)[C@H](C)O1` [DOXORUBICIN], the results for the IC50 in the assay with SF-295 and in the assay on MDA-MB-435 were 0.04 µg/mL (≈ 0.0736 µM) and 0.03 µg/mL (≈ 0.0552 µM), respectively.
Turning to `CCCCCCCCCCCCCCCc1cccc(OC)c1C(=O)OC`, the IC50 in the assay with HL-60 [1], in the assay on SF-295, in the assay with MDA-MB-435 and in the assay on PBMC was greater than 25 µg/mL each time.
Take `CCCCCCCCCCCCC/C=C/c1cccc(OC)c1C(=O)OC`: the IC50 came to 9.96 µg/mL (≈ 26.6 µM) in the assay with HL-60 [1], 12.8 µg/mL (≈ 34.3 µM) with SF-295, 3.31 µg/mL (≈ 8.84 µM) with MDA-MB-435 and 19.8 µg/mL (≈ 52.9 µM) in the assay on PBMC. Further, in the assay on HL-60 [2], the Activity entry is “Dose-dependent effect”. In addition, the result with HL-60 [3], in the assay on HL-60 [9] and in the assay on HL-60 [8] was Active.
Regarding `CCCCCCCCCCCCCC(O)C1OC(=O)c2c(OC)cccc21` (racemic), the IC50 is 21 µg/mL (≈ 55.8 µM) in the assay with HL-60 [1], greater than 25 µg/mL with SF-295, 12.3 µg/mL (≈ 32.6 µM) in the assay with MDA-MB-435 and greater than 25 µg/mL with PBMC. The outcome in the assay with HL-60 [3], in the assay on HL-60 [9] and in the assay with HL-60 [8] was Active.
